Sampled rows, rich in hits. Any-hit rate of the full collection: about 2.7%.
PP1 counter – blocks human PP1-alpha phosphatase, a PP5 counter-screen; P62136; inhibition, % at 6.7 µM; AID 2235; 320,000 tested, 0.9% active; purified PP1alpha, OMFP fluorescence;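 active means inhibition above the mean inhibition of all tested compounds plus 3 SD, computed separately for each screening campaign, cut at about 15% in these data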
Target sequence (P62136 whole entry, looked up): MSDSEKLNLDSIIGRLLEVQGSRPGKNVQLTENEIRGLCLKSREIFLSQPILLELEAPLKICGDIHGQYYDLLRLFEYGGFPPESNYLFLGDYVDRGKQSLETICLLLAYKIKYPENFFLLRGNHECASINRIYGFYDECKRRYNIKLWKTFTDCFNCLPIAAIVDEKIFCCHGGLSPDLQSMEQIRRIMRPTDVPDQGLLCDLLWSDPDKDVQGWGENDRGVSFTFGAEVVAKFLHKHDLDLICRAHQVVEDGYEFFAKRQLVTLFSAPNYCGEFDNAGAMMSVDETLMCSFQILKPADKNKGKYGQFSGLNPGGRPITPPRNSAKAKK
CSN deneddyl inh – blocks human CSN-mediated cullin deneddylation; AID 651999; inhibition, % at 12.5 µM; Purified CSN, SCF-Nedd8-OG deneddylation, fluorescence polarization; 360,000 tested, 0.38% active;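 active means pattern-corrected inhibition above about 35%, with an unprinted fluorescence ratio check between 0.5 and 1.5, limit read from the data, passing the limit was not always enough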
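assay system = purified human Csn5 enzyme expressed in HEK293T cells | amount = 0.24 nM enzyme | buffer or medium = Tris/NaCl/DTT buffer, pH 7.5 | reagent = 10 nM SCFSkp2-Nedd8OG | compound = one concentration, 12.5 µM, 0.25% DMSO | times = 90 min reaction at room temperature | signal = FP | read-out basis = % inhibition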
HNF4A DNA FP – change in binding of human HNF4 alpha to DNA; P41235; HNF4a-FITC DNA binding, fluorescence polarization, 1 h; activity change, % at 10 µM; 360,000 tested, 0.3% active; AID 1224865; in the data active means activity change above about 30%, passing the limit was not always enough
NadD inh – NadD (S. aureus) enzyme inhibition; purified NadD enzyme, colorimetric absorbance read-out; inhibition, % at 20 µM; 360,000 tested, 0.78% active; AID 602399; in the data active means inhibition above about 26%
Rpn11 block – inhibitors of human proteasome Rpn11; inhibition, % at 20 µM; 360,000 tested, 0.59% active; O00487; human 26S proteasome, Ub4-pepOG fluorescence polarization; 20S core pre-blocked with epoxomicin;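 active means inhibition at 20 µM, scaled to each plate's controls, above about 33%, limit read from the data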
Target sequence (O00487 whole entry, looked up): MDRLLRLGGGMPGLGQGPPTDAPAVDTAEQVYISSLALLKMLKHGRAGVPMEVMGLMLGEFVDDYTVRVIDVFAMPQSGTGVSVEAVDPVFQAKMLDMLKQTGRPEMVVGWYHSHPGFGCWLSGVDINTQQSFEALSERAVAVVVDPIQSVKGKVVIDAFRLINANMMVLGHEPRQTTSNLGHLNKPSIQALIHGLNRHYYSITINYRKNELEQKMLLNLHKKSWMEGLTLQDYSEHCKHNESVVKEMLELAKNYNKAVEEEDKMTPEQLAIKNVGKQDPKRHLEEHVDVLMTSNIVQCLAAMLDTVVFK
TPT1 inh – C. albicans TPT1 enzyme inhibition; recombinant caTPT1, FP RNA substrate dephosphorylation; 300,000 tested, 0.81% active; inhibition, % at 5 µM;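 active means inhibition above the mean of all tested compounds plus 3 SD, set per screening campaign, cut at about 24% in these data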
Numbers stand for hits.

`CC(C)CCC1(CCO)C(=O)NC(=S)NC1=O` gave CSN deneddyl inh inactive, HNF4A DNA FP inactive, NadD inh inactive and Rpn11 block inactive.
For CCOC(=O)c1c(-n2c(C)cc(C=C3C(=O)NC(=O)NC3=O)c2C)sc2c1CCCC2 the results were PP1 counter inactive, CSN deneddyl inh inactive, HNF4A DNA FP inactive, NadD inh inactive, Rpn11 block inactive and TPT1 inh inactive.
For O=C1NC(=O)C(=C/C=C/c2coc3ccc(Br)cc3c2=O)C(=O)N1 the results were PP1 counter inactive and TPT1 inh 38.5.
For COc1ccc(N=Cc2c(O)n(CC3CCCO3)c(=O)[nH]c2=O)cc1 (centres undefined) the results were PP1 counter inactive, CSN deneddyl inh inactive, HNF4A DNA FP inactive, NadD inh inactive, Rpn11 block inactive and TPT1 inh inactive.
Screening O=C1NC(=O)C(=Cc2ccc(-c3cc(Cl)ccc3[N+](=O)[O-])o2)C(=O)N1 returned CSN deneddyl inh inactive, HNF4A DNA FP inactive, NadD inh 38 and Rpn11 block inactive.
Cn1cccc1/C=C1/C(=O)NC(=S)N(Cc2ccc(F)cc2)C1=O was read as PP1 counter inactive, CSN deneddyl inh inactive, HNF4A DNA FP inactive, NadD inh 45.2, Rpn11 block inactive and TPT1 inh inactive.
For COc1ccc(/C=C2/C(=O)NC(=O)N(c3ccc(C)c(C)c3)C2=O)cc1CN1C(=O)c2ccccc2C1=O the results were PP1 counter inactive, CSN deneddyl inh inactive, HNF4A DNA FP inactive, NadD inh 29, Rpn11 block inactive and TPT1 inh inactive.
`NC1C2CN3CCN(C2)CC1(c1ccccc1)C3` (centres undefined) gave PP1 counter inactive, CSN deneddyl inh inactive, HNF4A DNA FP 75.1, NadD inh inactive, Rpn11 block inactive and TPT1 inh inactive.
`CC(C)(C)n1nnnc1C(c1ccnc2ccccc12)N1CCC2(CC1)C(=O)NCN2c1ccccc1` (centres undefined) gave CSN deneddyl inh 123.2, HNF4A DNA FP inactive, NadD inh inactive and Rpn11 block inactive.
Screening CCCCn1c(N)c(C(=O)NCCN2CCOCC2)c2nc3ccccc3nc21 returned PP1 counter inactive, CSN deneddyl inh 36.5, HNF4A DNA FP inactive, NadD inh inactive, Rpn11 block inactive and TPT1 inh inactive.
Screening O=C1NC(=O)C(=Cc2ccc(-c3ccccc3[N+](=O)[O-])o2)C(=O)N1 returned PP1 counter inactive, CSN deneddyl inh inactive, HNF4A DNA FP inactive, NadD inh inactive, Rpn11 block inactive and TPT1 inh inactive.
Screening O=C1NC(=O)C(=Cc2ccc(SC3CCCCC3)o2)C(=O)N1 returned PP1 counter inactive, CSN deneddyl inh inactive, HNF4A DNA FP inactive, NadD inh 36.5, Rpn11 block inactive and TPT1 inh inactive.
`COc1nc2ccccc2nc1N1CC1` gave CSN deneddyl inh inactive, HNF4A DNA FP inactive, NadD inh inactive and Rpn11 block inactive.
Screening CC(C)N1CC=C(c2c[nH]c3ccccc23)CC1 returned PP1 counter inactive, CSN deneddyl inh inactive, HNF4A DNA FP inactive, NadD inh inactive, Rpn11 block inactive and TPT1 inh inactive.
For Cc1cc(C)c(N=Cc2c(O)[nH]c(=O)[nH]c2=O)c(C)c1 the results were PP1 counter inactive, CSN deneddyl inh inactive, HNF4A DNA FP inactive, NadD inh inactive, Rpn11 block inactive and TPT1 inh inactive.
Screening Cc1ccc(OC(=O)N(C)C[C@@H]2OCc3cnnn3CCCC(=O)N([C@H](C)CO)C[C@H]2C)cc1 returned CSN deneddyl inh inactive, HNF4A DNA FP inactive, NadD inh inactive and Rpn11 block inactive.
`Cn1c(O)c(C=Nc2ccc(Br)cc2)c(=O)n(C)c1=O` gave PP1 counter inactive, CSN deneddyl inh inactive, HNF4A DNA FP inactive, NadD inh inactive, Rpn11 block inactive and TPT1 inh inactive.
O=c1c2ccccc2[nH]c(=S)n1-c1ccc(Br)cc1 was read as PP1 counter 19.7, CSN deneddyl inh inactive, HNF4A DNA FP inactive, NadD inh inactive, Rpn11 block inactive and TPT1 inh inactive.
O=C(O)c1ccc2c(c1)C1C(Cl)C(Sc3ccccc3[N+](=O)[O-])CC1C(c1cccc([N+](=O)[O-])c1)N2 (centres undefined) was read as CSN deneddyl inh inactive, HNF4A DNA FP inactive, NadD inh 33 and Rpn11 block inactive.
Screening Nc1c(C(=O)NCCN2CCOCC2)c2nc3ccccc3nc2n1Cc1ccccc1 returned PP1 counter inactive, CSN deneddyl inh inactive, HNF4A DNA FP inactive, NadD inh inactive, Rpn11 block inactive and TPT1 inh inactive.
Screening CCc1ccccc1N1C(=O)NC(=O)/C(=C\c2cc(C)n(C)c2C)C1=O returned PP1 counter inactive, CSN deneddyl inh inactive, HNF4A DNA FP inactive, NadD inh inactive, Rpn11 block inactive and TPT1 inh inactive.
O=c1[nH]c2ccccc2n1C1CCN(C(CCc2ccccc2)c2nnnn2C2CCCC2)CC1 (centres undefined) was read as CSN deneddyl inh 106.4, HNF4A DNA FP inactive, NadD inh inactive and Rpn11 block inactive.
`Cc1c2ccncc2c(C)c2c1[nH]c1ccccc12` gave PP1 counter 31.2, CSN deneddyl inh inactive, HNF4A DNA FP inactive, NadD inh inactive, Rpn11 block inactive and TPT1 inh inactive.
For Cc1cc2c(C(C)C)c(O)c(O)c(C=O)c2c(O)c1-c1c(C)cc2c(C(C)C)c(O)c(O)c(C=O)c2c1O the results were CSN deneddyl inh inactive, HNF4A DNA FP inactive, NadD inh 50 and Rpn11 block inactive.
O=c1c2cc(Br)ccc2[nH]c(=S)n1-c1ccccc1 was read as PP1 counter inactive, CSN deneddyl inh inactive, HNF4A DNA FP inactive, NadD inh inactive, Rpn11 block inactive and TPT1 inh inactive.
O=c1[nH]c(O)c(C=Nc2ccccc2Oc2ccccc2)c(=O)[nH]1 was read as PP1 counter inactive, CSN deneddyl inh 47.7, HNF4A DNA FP inactive, NadD inh inactive, Rpn11 block inactive and TPT1 inh inactive.
Screening COCCNC(=O)Cn1cc(C(=O)c2ccccc2F)c2ccccc21 returned PP1 counter inactive, CSN deneddyl inh inactive, HNF4A DNA FP inactive, NadD inh inactive, Rpn11 block inactive and TPT1 inh inactive.
Screening Cc1ccsc1C(=O)C1CCCN(Cc2cnc(N3CCOCC3)s2)C1 (centres undefined) returned PP1 counter inactive, CSN deneddyl inh 101.2, HNF4A DNA FP inactive, NadD inh inactive, Rpn11 block inactive and TPT1 inh inactive.
For C[C@]12CCC3C(CC[C@@H]4C[C@@H](O)CC[C@]34C)C1CC[C@@H]2O (some centres undefined) the results were CSN deneddyl inh inactive, HNF4A DNA FP inactive, NadD inh inactive and Rpn11 block inactive.
For CCCN1CCC[C@@H](c2cccc(O)c2)C1 the results were PP1 counter inactive, CSN deneddyl inh inactive, HNF4A DNA FP inactive, NadD inh inactive, Rpn11 block inactive and TPT1 inh inactive.
`C[N+](C)(C)CC(=O)O` gave PP1 counter inactive, CSN deneddyl inh inactive, HNF4A DNA FP inactive, NadD inh inactive, Rpn11 block inactive and TPT1 inh inactive.

Bioassay records deposited in PubChem BioAssay by several laboratories.
